Values joined by “and” are separate entries in the source; they are usually repeats but may differ in a detail not shown here. Equal entries are not always repeated. Where two headings read alike, the source gives them in different places.
Tests used:
[1] = IVIVE, rat EAD with httk.PBTK model; settings: oral; for EAD using Httk.PBTK model, using nominal dTP Conc.: Cmax = dTP; for EAD using Httk.PBTK model, using free medium Conc.: Cmax = free medium dTP
Method in brief: (§1)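 Reverse dosimetry used the generic PBTK model from httk R package v1.8.1: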

[2] = test system: human iPS cells (HYR0103, ATCC ACS‐1007); assay: devTOX quickPredict; assay type: cell-based; settings: threshold 0.85, 48 hours; for TP: cell viability; for dTP: o/c ratio
Method in brief: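 Human iPS cells exposed across a concentration range. Ornithine and cystine abundance measured, and ornithine/cystine ratio calculated at each concentration. dTP is the concentration, interpolated from the ratio response curve, where the ratio drops below a predefined developmental-toxicity threshold set from pharmaceuticals of known human teratogenicity. TP is the concentration where viability falls below the same threshold. Nominal values converted to free-medium concentration by mass-balance model.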

[3] = IVIVE, rat EAD with one‐compartment PPK model; settings: oral; for EAD using PPK model, using nominal dTP Conc.: Css = dTP; for EAD using PPK model, using free medium Conc.: Css = free medium dTP
Method in brief: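 Rat one-compartment population PK model assuming 100% absorption. Total clearance was hepatic plus renal (passive glomerular filtration), with inputs of plasma unbound fraction and hepatocyte Clint (predicted or experimental). Monte Carlo simulation of 10,000 individuals gave the upper 95th percentile steady-state plasma concentration. EAD was the dose giving total Css equal to the nominal dTP or Armitage-model free medium concentration.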

[4] = IVIVE, human EAD with GastroPlus pregnancy PBPK model; settings: for EAD, GP.pregancy model, Maternal plasma Cmax, free medium concentration / EAD, GP.pregancy model, Maternal plasma Cmax, nominal dTP: human pregnancy, 12 weeks gestation
[5] = IVIVE, human EAD with httk.PBTK model; settings: oral
Method in brief: as §1

[6] = test system: rat dams and fetuses; settings: cited from earlier work; for Developmental toxicity LEL: rat, oral repeat dosing, maternal and fetal LELs combined, ref Table 2 sources
[7] = cited from earlier work; for Range of all human OEDs reported: across all in vitro assays (OEDall); for Range of all human OEDs reported / Range of human OEDs estimated from most sensitive endpoints: ref OECD, 2020; for Range of human OEDs estimated from most sensitive endpoints: most sensitive endpoint in each in vitro model (OEDnarrow)
[8] = EAD by linear extrapolation of clinical dose‐Cmax data; settings: human, linear extrapolation of clinical dose‐Cmax data from PharmaPendium
Method in brief: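 Clinical dose–plasma Cmax data for the reference teratogen were taken from PharmaPendium. Dose giving Cmax equal to the in vitro dTP concentration was found by linear extrapolation. dTP is the interpolated concentration where the ornithine/cystine ratio curve in the human iPS cell devTOX qP assay falls below the predefined threshold.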

[9] = from CALUX Min EC10 cell-total, ref OECD 2020
[10] = from UKN1 HDAC inhibition EC10, ref OECD 2020
[11] = from ZET pericardial and/or yolk oedema Total embryo EC10, ref OECD 2020
[12] = from mEST HDAC inhibition, day 10 EC10, ref OECD 2020
[13] = Wistar, drinking water, GD 6–19, ref Pennanen et al. (1992)
[14] = Sprague–Dawley, corn oil gavage, GD 6–15, ref Narotsky et al., 1994

| Structure (SMILES) | EAD using Httk.PBTK model, using nominal dTP Conc. [1] [mg/kg/day] | EAD using Httk.PBTK model, using free medium Conc. [1] [mg/kg/day] | TP [2] | dTP [2] | EAD using PPK model, using nominal dTP Conc. [3] | EAD using PPK model, using free medium Conc. [3] | EAD, GP.pregancy model, Maternal plasma Cmax, free medium concentration [4] [mg/kg/day] | EAD, GP.pregancy model, Maternal plasma Cmax, nominal dTP [4] [mg/kg/day] | EAD, Httk.PBTK model, free medium concentration [5] [mg/kg/day] | EAD, Httk.PBTK model, nominal dTP [5] [mg/kg/day] | Developmental toxicity LEL [6] | Range of all human OEDs reported [7] | Human OED_max fu model [7, 9] [mg/kg] | Human OED_max fu model [7, 10] [mg/kg] | Human OED_max fu model [7, 11] [mg/kg] | Human OED_max fu model [7, 12] [mg/kg] | Range of human OEDs estimated from most sensitive endpoints [7] | further results |
| --- | --- | --- | --- | --- | --- | --- | --- | --- | --- | --- | --- | --- | --- | --- | --- | --- | --- | --- |
| C=CCC(CCC)C(=O)O (stereo not shown) [4‐ene‐VPA, 2‐Propyl‐4‐pentenoic acid] | 77.1 | 61.7 | 636 µM | 611 µM | 119.6 mg/kg/day | 95.7 mg/kg/day |  |  |  |  |  |  |  |  |  |  |  |  |
| CCCC(C)(C)C(=O)O [DMPA, 2,2‐Dimethylpentanoic acid] | 388.3 | 209.7 | 1,745 μM | 784 µM | 936.6 mg/kg/day | 505.8 mg/kg/day |  |  |  |  |  |  |  |  |  |  |  |  |
| CCC(CC)C(=O)O [EBA, 2‐Ethylbutyric acid] | 517.4 | 431.8 |  | 1,071 μM | 2,708.3 mg/kg/day | 2,260.4 mg/kg/day | 127.8 | 153.2 | 404.5 | 484.7 | 150 mg/kg/day | 34.4–826.6 | 35.8 | 161.4 | 53.3 | 357.8 | 35.8–357.8 |  |
| CCCCC(CC)C(=O)O (stereo not shown) [EHA, 2‐Ethylhexanoic acid] | 77.3 | 36.9 | 390 µM | 399 µM | 95.3 mg/kg/day | 45.5 mg/kg/day | 6.7 | 14.1 | 22.4 | 47.0 | 100 to 600 mg/kg/day | 0.74–901.3 |  |  |  |  |  | LEL: Fetal toxicity [6, 13]: 100 mg/kg/day; LEL: Maternal toxicity [6, 13]: 600 mg/kg/day; Human OED_max fu model ([7]; human): 4.8 mg/kg |
| CCCCCC(=O)O [HA, Hexanoic acid] | 652.7 | 515.6 | 1,022 μM | 838 µM | 2,921.8 mg/kg/day | 2,308.2 mg/kg/day |  |  |  |  |  |  |  |  |  |  |  |  |
| CCCCC(C)C(=O)O (stereo not shown) [MHA, 2‐Methylhexanoic acid] | 331.4 | 205.5 | 1,631 μM | 976 µM | 924.3 mg/kg/day | 573.1 mg/kg/day | 36.5 | 59.12 | 176.0 | 285.5 |  | 2.3–928.4 | 2.3 | 254.8 | 55.1 | 286.3 | 2.3–286.3 |  |
| CCCC(C)C(=O)O (stereo not shown) [MPA, 2‐Methylpentanoic acid] | 574.2 | 467.4 |  | 1,248 μM | 2,957.1 mg/kg/day | 2,407.2 mg/kg/day | 135.8 | 166.9 | 440.6 | 541.2 | 188 mg/kg/day | 35.2–1,353.3 | 37.3 | 186.6 | 84.5 | 261.1 | 37.3–261.1 | LEL: Maternal toxicity [6, 14]: 188 mg/kg/day |
| C=CCCC(=O)O [PA, 4‐Pentenoic acid] | 147.7 | 145.2 | 719 µM | 913 µM | 947.1 mg/kg/day | 931.1 mg/kg/day |  |  |  |  | 50 to 75 mg/kg/day |  |  |  |  |  |  | LEL: Fetal toxicity [6, 14]: 50 mg/kg/day |
| CCCCCC(CCC)C(=O)O (stereo not shown) [PHA, 2‐Propylheptanoic acid] | 39.5 | 9.1 | 425 µM | 546 µM | 27.5 mg/kg/day | 6.3 mg/kg/day |  |  |  |  |  |  |  |  |  |  |  |  |
| CCCC(CCC)C(=O)O [VPA, Valproic acid, reference compound] | 13.5 | 5.8 | 318 µM | 236 µM | 33.3 mg/kg/day | 14.3 mg/kg/day | 2.7 | 6.4 | 4.5 | 10.4 | 200 mg/kg/day and 200 to 400 mg/kg/day | 0.11–51.9 | 3.2 | 3 | 2.8 | 2 | 0.11–3.2 | range of EADs derived from the in vitro dTP concentration ([4]; human, across all models, nominal and free): 2.7 to 24.4 mg/kg/day; EAD based on Clinical PK data [8]: 4.6 mg/kg/day; LEL: Fetal toxicity ([6]; Sprague–Dawley, GD 8–17, dose range 0–800, ref Binkerd et al., 1988): 200 mg/kg/day; LEL: Fetal toxicity [6, 14]: 200 mg/kg/day; LEL: Maternal toxicity [6, 14]: 400 mg/kg/day |

From publication PMC9790683 (Birth Defects Research, 2022)
